Experiment [1] relates to Staphylococcus epidermidis. Kind of experiment: Activity against Staphylococcus epidermidis (IAM 1296). It is filed as functional. The method in brief: (§1)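 Agar dilution MIC: serial 2-fold dilutions in Mueller-Hinton agar, inoculum about 10^6 CFU/mL, incubated at 37 °C for 18 h. The MIC is the lowest concentration that prevents visible bacterial growth.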
The test system of experiment [2] is Staphylococcus aureus. The experiment in a line: Activity against Staphylococcus aureus (FDA207PJC-1). It is filed as functional. The method in brief: as §1
The test system of experiment [3] is Acinetobacter calcoaceticus. The experiment in a line: Activity against Acinetobacter calcoaceticus (AC54). It is filed as functional. The method in brief:
as §1

The subject of experiment [4] is Bacillus subtilis. The experiment in a line: Activity against Bacillus subtilis (ATCC 6633). It is filed as functional. The method in brief: as §1
For experiment [5], the system named is Nucleic Acid. The experiment in a line: Inhibitory effect on DNA gyrase supercoiling activity from Escherichia coli K-12 C600. It is filed as functional.
In experiment [6] the test system is Escherichia coli. The experiment in a line: Activity against Escherichia coli (K-12 C600). It is filed as functional. The method in brief: as §1
In experiment [7] the test system is Enterococcus faecalis. The experiment in a line: Activity against Streptococcus faecalis (IID 682). It is filed as functional. The method in brief: as §1
Experiment [8] deals with Staphylococcus aureus. Kind of experiment: Activity against Staphylococcus aureus (IID 803). It is filed as functional. The method in brief:
as §1

Experiment [9] relates to Klebsiella pneumoniae. The experiment in a line: Activity against Klebsiella pneumoniae (PCI-602). It is filed as functional. The method in brief:
as §1

Experiment [10] concerns Pseudomonas aeruginosa. The experiment in a line: Activity against Pseudomonas aeruginosa (E-2). It is filed as functional. The method in brief: as §1
Experiment [11] concerns Escherichia coli. The experiment in a line: Activity against Escherichia coli (KC-14). It is filed as functional. The method in brief: as §1
In experiment [12] the test system is Burkholderia cepacia. The experiment in a line: Activity against Pseudomonas cepacia (IID-1341). It is filed as functional. The method in brief:
as §1

Experiment [13] relates to Klebsiella aerogenes. Kind of experiment: Activity against Enterobacter aerogenes (ATCC 13048). It is filed as functional. The method in brief:
as §1

The subject of experiment [14] is Pseudomonas cepacia (Burkholderia cepacia). Kind of experiment: Activity against Pseudomonas cepacia (IID-1341).

Molecules are shown by their SMILES. Values after ≈ are worked out from the molar mass of the structure shown. Some results are limits rather than exact numbers.

Consider `CC1COc2c(N3CCN(C)CC3)c(F)cc3c(=O)c(C(=O)O)cn1c23` (centres undefined) [OFLOXACIN], for which the MIC (commonly the lowest concentration found to suppress growth) in experiment [1] was 0.78 mg/L (≈ 2.16 µM); in [2], 0.39 mg/L (≈ 1.08 µM); in experiment [3], 0.39 mg/L (≈ 1.08 µM); in experiment [4] it was 0.1 mg/L (≈ 0.277 µM); in [6], 0.2 mg/L (≈ 0.553 µM); in experiment [7], 1.56 mg/L (≈ 4.32 µM). Moreover, the MIC was 0.39 mg/L (≈ 1.08 µM) in experiment [8]; 0.05 mg/L (≈ 0.138 µM) in [9]; 1.56 mg/L (≈ 4.32 µM) in [10]; 0.1 mg/L (≈ 0.277 µM) in experiment [11]; 6.25 mg/L (≈ 17.3 µM) in [12]; 0.1 mg/L (≈ 0.277 µM) in experiment [13]. The IC50 (commonly the concentration that gives 50% inhibition) in [5] was found to be 0.59 mg/L (≈ 1.63 µM).

On to `CCn1cc(C(=O)O)c(=O)c2cc(F)c(N3CCNCC3)nc21` [ENOXACIN], for which the MIC in experiment [1] was 3.13 mg/L (≈ 9.77 µM); in [2], 0.78 mg/L (≈ 2.44 µM); in experiment [3], 3.13 mg/L (≈ 9.77 µM); in experiment [4] it was 0.2 mg/L (≈ 0.624 µM); in experiment [6] it was 0.2 mg/L (≈ 0.624 µM); in [7], 3.13 mg/L (≈ 9.77 µM). The MIC in experiment [8] was 0.78 mg/L (≈ 2.44 µM); in [9], 0.1 mg/L (≈ 0.312 µM); in [10], 1.56 mg/L (≈ 4.87 µM); in experiment [11], 0.2 mg/L (≈ 0.624 µM); in [12], 6.25 mg/L (≈ 19.5 µM); in experiment [13] it was 0.2 mg/L (≈ 0.624 µM).

`CN1CCN(c2nc3c(cc2F)c(=O)c(C(=O)O)c2n3CCN2C)CC1`: the minimal inhibitory concentration (MIC) is 100 mg/L (≈ 277 µM) in experiment [1]; 100 mg/L (≈ 277 µM) in experiment [2]; 100 mg/L (≈ 277 µM) in experiment [3]; 25 mg/L (≈ 69.2 µM) in experiment [4]; 50 mg/L (≈ 138 µM) in experiment [6]; 100 mg/L (≈ 277 µM) in experiment [7]. In addition, the MIC in [8] amounted to 100 mg/L (≈ 277 µM); in experiment [9] it was 6.25 mg/L (≈ 17.3 µM); in [10], 100 mg/L (≈ 277 µM); in [11] it was 50 mg/L (≈ 138 µM); in experiment [12] it was 100 mg/L (≈ 277 µM); in experiment [13] it was 50 mg/L (≈ 138 µM). Also, the IC50 in experiment [5] was above 25 mg/L.

In the case of `CC1COc2c(C(=O)O)c(=O)c3cc(F)c(N4CCN(C)CC4)nc3n21` (centres undefined), the MIC was above 25 mg/L in experiment [1]; 12.5 mg/L (≈ 34.5 µM) in experiment [2]; above 25 mg/L in experiment [3]; 3.13 mg/L (≈ 8.64 µM) in experiment [4]; 12.5 mg/L (≈ 34.5 µM) in [6]; above 25 mg/L in experiment [7]. Besides, the MIC in [8] is 12.5 mg/L (≈ 34.5 µM); in experiment [9] it was 0.78 mg/L (≈ 2.15 µM); in experiment [10] it was above 25 mg/L; in [11], 6.25 mg/L (≈ 17.2 µM); in experiment [14], above 25 mg/L; in experiment [13], 6.25 mg/L (≈ 17.2 µM). This compound registered an IC50 in experiment [5] of 6.11 mg/L (≈ 16.9 µM).

For `CN1CCN(c2nc3c(cc2F)c(=O)c(C(=O)O)c2n3CCS2)CC1`, the MIC in [1] is 1.56 mg/L (≈ 4.28 µM); in experiment [2], 0.39 mg/L (≈ 1.07 µM); in experiment [3] it was 0.39 mg/L (≈ 1.07 µM); in experiment [4], 0.1 mg/L (≈ 0.274 µM); in [6], 0.2 mg/L (≈ 0.549 µM); in experiment [7], 6.25 mg/L (≈ 17.2 µM). Also, the MIC came out at 0.39 mg/L (≈ 1.07 µM) in experiment [8]; 0.05 mg/L (≈ 0.137 µM) in experiment [9]; 1.56 mg/L (≈ 4.28 µM) in [10]; 0.2 mg/L (≈ 0.549 µM) in [11]; 3.13 mg/L (≈ 8.59 µM) in experiment [12]; 0.2 mg/L (≈ 0.549 µM) in [13]. The compound also registered an IC50 in experiment [5] of 0.52 mg/L (≈ 1.43 µM).

(Values after ChEMBL document CHEMBL1124850, “Synthesis and antibacterial activity of thiazolo-, oxazolo-, and imidazolo[3,2-a][1,8]naphthyridinecarboxylic acids” (J Med Chem, 1990).)
